Laboratory results as given in ChEMBL document CHEMBL2346555, “Efficacious cyclic N-acyl O-amino phenol duocarmycin prodrugs” (J Med Chem, 2013).
The source made the active and inactive calls. The calls are words filed in the database; no cut-off is given here.

Assays:
L1210 [1] = experiment: Cytotoxicity against mouse L1210 cells assessed as growth inhibition after 72 hrs by phosphatase assay; type: functional, cell-based
Method in brief: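 L1210 mouse leukemia cells were seeded at 30,000 cells/mL in DMEM with 10% FBS and grown 24 h at 37 °C, 5% CO2. DMSO dilutions were then added at six concentrations between 0–100 or 0–1000 nM, in duplicate, for 72 h. Read-out: phosphatase substrate in 0.1 M NaOAc pH 5.5 with 0.1% Triton X-100, 5 min at 37 °C, stopped with NaOH, A405. IC50 is the average of ≥4 determinations.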

Mus musculus [2] = experiment: Toxicity in B6D2F1 mouse allografted with mouse L1210 cells assessed as mortality at 100 to 250 ug/kg, ip tid administered on day 1 to 9 measured after 366 days; type: organism-based; details: in vivo, 8784 h
Method in brief: (§1)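 Syngeneic L1210 cells (1 × 10^6) were given i.p. to B6D2F1 mice on day 0; 10 per group. Compound in 100% DMSO was injected i.p. on days 1, 5 and 9. Animals were monitored daily and weighed twice weekly, with the study extended to 366 days. Deaths from drug toxicity were recorded.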

L1210 [3] = experiment: Antitumor activity against mouse L1210 cells allografted in B6D2F1 mouse assessed as mean survival period at 100 ug/kg, ip tid administered on day 1 to 9 measured after 366 days relative to vehicle-treated control; type: functional
Method in brief: (§2)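 L1210 cells (1 × 10^6) injected i.p. into B6D2F1 mice on day 0; 10 mice per group, randomized to vehicle or treatment. Dosing in 100% DMSO i.p. on days 1, 5 and 9 at 60–2500 μg/kg/inj. Animals were monitored daily and weighed twice weekly, with follow-up extended to 366 days. T/C = total survival days of the treated group ÷ total survival days of the control group × 100.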

L1210 [4] = experiment: Antitumor activity against mouse L1210 cells allografted in B6D2F1 mouse assessed as mean survival period at 60 ug/kg, ip tid administered on day 1 to 9 measured after 366 days relative to vehicle-treated control; type: functional; method in brief: as §2
L1210 [5] = experiment: Antitumor activity against mouse L1210 cells allografted in B6D2F1 mouse assessed as mean survival period at 250 ug/kg, ip tid administered on day 1 to 9 measured after 366 days relative to vehicle-treated control; type: functional; method in brief: as §2
Neurospora discreta [6] = experiment: Induction of Neurospora discreta w794 [5-32P]-DNA alkylation assessed as thermal-induced strand cleavage at 1 x 10^-5 M to 1 X 10^-4 M incubated for 48 hrs at 23 degC followed by thermolysis at 100 degC measured after 30 mins by PAGE/autoradiographic analysis
L1210 [7] = experiment: Antitumor activity against mouse L1210 cells allografted in B6D2F1 mouse assessed as mean survival period at 500 ug/kg, ip tid administered on day 1 to 9 measured after 366 days relative to vehicle-treated control; type: functional; method in brief: as §2
Neurospora discreta [8] = experiment: Induction of Neurospora discreta w794 [5-32P]-DNA alkylation assessed as thermal-induced strand cleavage at 1 x 10^-3 M incubated for 2 hrs at 23 degC followed by thermolysis at 100 degC for 30 mins measured after 12 to 48 hrs by PAGE/autoradiographic analysis in presence of L-glutathione; details: in the assay text read “1 x 10^-5 M” for “1 x 10^-3 M”
Method in brief: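 Agent first held with 1 M L-glutathione at 37 °C for 12 or 48 h to cause reductive activation. It was then incubated with 5′-32P-labelled w794 DNA at 23 °C for 2 h, and unbound agent was removed by EtOH precipitation. Thermolysis followed at 100 °C for 30 min, then 8% denaturing PAGE and autoradiography against Sanger sequencing lanes.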

Neurospora discreta [9] = experiment: Induction of Neurospora discreta w794 [5-32P]-DNA alkylation assessed as thermal-induced strand cleavage at 1 x 10^-3 M incubated for 2 hrs at 23 degC followed by thermolysis at 100 degC for 30 mins measured after 12 to 24 hrs by PAGE/autoradiographic analysis in absence of L-glutathione
Method in brief: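 Agent incubated with 5′-32P-labelled w794 DNA at 23 °C for 2 h; unbound agent removed by EtOH precipitation. Thermolysis at 100 °C for 30 min induced strand cleavage at alkylation sites. Read-out by 8% denaturing PAGE and autoradiography, alongside Sanger G, C, A and T sequencing lanes and untreated control DNA. No glutathione present.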

[10] = Cytotoxicity against human PC3MM2 cells assessed as growth inhibition under hypoxic condition after 72 hrs by SRB assay; type: functional, cell-based; details: PC3MM2, 72 h
Method in brief: (§3)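 Before the assay, A549 and PC3/MM2 cells were adapted for one week under hypoxia (37 °C, 5% CO2, 0.5% O2), subcultured twice; viability was checked by trypan blue. Cells were plated, held 24 h aerobic (37 °C, 5% CO2) or hypoxic, then exposed 72 h to 10 concentrations. SRB read-out per NCI DTP. Growth = [(Ti − Tz)/(C − Tz)] × 100%. IC50 by sigmoidal nonlinear regression, n = 3 independent experiments.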

Neurospora discreta [11] = experiment: Induction of Neurospora discreta w794 [5-32P]-DNA alkylation thermal-induced strand cleavage at 1 x 10^-2 M incubated for 48 hrs at 23 degC followed by thermolysis at 100 degC measured after 30 mins by PAGE/autoradiographic analysis
A549 [12] = experiment: Hypoxic cytotoxicity ratio of IC50 for human A549 cell under aerobic condition to IC50 for human A549 cells under hypoxic condition; type: functional
[13] = Half life in human plasma
[14] = Fraction unbound in human plasma; type: ADME, cell-free
[15] = Half life of the compound in phosphate buffer at pH 7
[16] = Half life in mouse plasma
[17] = Stability of the compound in H2, Pd/C, MeOH, at 23 degC after 1 hr; type: physicochemical
[18] = Stability of the compound in Mo(CO)6, MeCN/H2O after 3 hrs; type: physicochemical
L1210 [19] = experiment: Antitumor activity against mouse L1210 cells allografted in B6D2F1 mouse assessed as mean survival period at 2500 ug/kg, ip tid administered on day 1 to 9 measured after 366 days relative to vehicle-treated control; type: functional; method in brief: as §2
[20] = Half life of the compound in HCl/EtOAc at 23 degC; type: physicochemical
Mus musculus [21] = experiment: Toxicity in B6D2F1 mouse allografted with mouse L1210 cells assessed as mortality at 60 ug/kg, ip tid administered on day 1 to 9 measured after 366 days; type: organism-based; details: in vivo, 0.06 mg/kg, 8784 h; method in brief: as §1
A549 [22] = experiment: Cytotoxicity against human A549 cells assessed as growth inhibition under aerobic condition after 72 hrs by SRB assay; type: functional, cell-based; details: A549, 72 h; method in brief: as §3
A549 [23] = experiment: Cytotoxicity against human A549 cells assessed as growth inhibition under hypoxic condition after 72 hrs by SRB assay; type: functional, cell-based; details: A549, 72 h; method in brief: as §3
L1210 [24] = experiment: Antitumor activity against mouse L1210 cells allografted in B6D2F1 mouse assessed as mean survival period at 1000 ug/kg, ip tid administered on day 1 to 9 measured after 366 days relative to vehicle-treated control; type: functional; method in brief: as §2
[25] = Hypoxic cytotoxicity ratio of IC50 for human PC3MM2 cell under aerobic condition to IC50 for human PC3MM2 cells under hypoxic condition; type: functional
[26] = Cytotoxicity against human PC3MM2 cells assessed as growth inhibition under aerobic condition after 72 hrs by SRB assay; type: functional, cell-based; details: PC3MM2, 72 h; method in brief: as §3
L1210 [27] = experiment: Antitumor activity against mouse L1210 cells allografted in B6D2F1 mouse assessed as mean survival period at 200 ug/kg, ip tid administered on day 1 to 9 measured after 366 days relative to vehicle-treated control; type: functional; method in brief: as §2
Neurospora discreta [28] = experiment: Induction of Neurospora discreta w794 [5-32P]-DNA alkylation assessed as thermal-induced strand cleavage at 1 x 10^-3M incubated for 48 hrs at 23 degC followed by thermolysis at 100 degC for 30 mins measured after 12 to 48 hrs by PAGE/autoradiographic analysis in presence of L-glutathione
[29] = Fraction unbound in mouse plasma; type: ADME, cell-free
Neurospora discreta [30] = experiment: Induction of Neurospora discreta w794 [5-32P]-DNA alkylation assessed as thermal-induced strand cleavage at 1 x 10^-5 M incubated for 2 hrs at 23 degC followed by thermolysis at 100 degC measured after 30 mins by PAGE/autoradiographic analysis in absence of L-glutathione
Method in brief: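 Labeled DNA was incubated with agent for 2 h at 23 °C. Unbound agent was removed by EtOH precipitation, then thermolysis for 30 min at 100 °C, 8% denaturing PAGE and autoradiography, with Sanger G, C, A, T lanes as markers. In the glutathione arm, agent at 1 × 10−5 M was first held at 37 °C with 1 M L-glutathione for 12 or 48 h.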

Neurospora discreta [31] = experiment: Induction of Neurospora discreta w794 [5-32P]-DNA alkylation assessed as thermal-induced strand cleavage at 1 x 10^-5 M incubated for 2 hrs at 23 degC followed by thermolysis at 100 degC for 30 mins measured after 12 to 24 hrs by PAGE/autoradiographic analysis in presence of L-glutathione

For `CN1Oc2cc3c(c4cccc(c24)C1=O)[C@@H](CCl)CN3C(=O)OC(C)(C)C`, the IC50 (L1210 [1]; Mus musculus, L1210, 72 h) was over 1000 nM.
For `CN1Oc2cc3c(c4cccc(c24)C1=O)[C@@H](CCl)CN3C(=O)c1cc2cc(NC(=O)c3cc4ccccc4[nH]3)ccc2[nH]1`, the IC50 (L1210 [1]; Mus musculus, L1210, 72 h) was 740 nM.
With `O=C(Nc1ccc2[nH]c(C(=O)N3CC(CCl)c4c3cc(O)c3ccccc43)cc2c1)c1cc2ccccc2[nH]1` (stereo not given) the IC50 (L1210 [1]; Mus musculus, L1210, 72 h) was 0.9 nM.
For `O=C(Nc1ccc2[nH]c(C(=O)N3C[C@@H](CCl)c4c3cc(O)c3ccccc43)cc2c1)c1cc2ccccc2[nH]1` [SECO-CBI-INDOLE], the Activity (Mus musculus [2]) was “Toxic”, the T/C (L1210 [3]) was 36 and the T/C (L1210 [4]) was over 284. The T/C (L1210 [5]) was 21, the Activity (Neurospora discreta [6]) was “Active” and the T/C (L1210 [7]) was 17.
For `CC(C)(C)OC(=O)NOc1cc2c(c3ccccc13)[C@H](CCl)CN2C(=O)c1cc2cc(NC(=O)c3cc4ccccc4[nH]3)ccc2[nH]1`, the Activity (Neurospora discreta [8]) was “Active” and the Activity (Neurospora discreta [9]) was “inactive”.
`CC(C)(C)OC(=O)N1C[C@H](CCl)c2c1cc1c3c(cccc23)C(=O)NO1` showed an IC50 (L1210 [1]; Mus musculus, L1210, 72 h) of over 1000 nM.
Molecule `COc1c(O)c2c(c3cc(C(=O)N4CCc5c4c(O)c(OC)c4[nH]c(C(=O)N6CC7CC78C6=CC(=O)c6[nH]cc(C)c68)cc54)[nH]c13)CCN2C(N)=O` (stereo not given) [CC-1065] has an IC50 (L1210 [1]; Mus musculus, L1210, 72 h) of 0.02 nM.
`O=C(Nc1ccc2[nH]c(C(=O)N3C[C@H](CCl)c4c3cc3c5c(cccc45)C(=O)NO3)cc2c1)c1cc2ccccc2[nH]1` gave an IC50 (L1210 [1]; Mus musculus, L1210, 72 h) of 65 nM.
In the case of `COC(=O)c1cc2c([nH]1)C(=O)C=C1N(C(=O)c3cc4cc(OC)c(OC)c(OC)c4[nH]3)CC3CC123` (stereo not given) [DUOCARMYCIN SA], the IC50 (L1210 [1]; Mus musculus, L1210, 72 h) is reported as 0.1 nM.
`CC(C)(C)OC(=O)N1C[C@H]2C[C@@]23C1=CC(=O)c1ccccc13` showed an IC50 (L1210 [1]; l1210) of 900 nM.
In the case of `CN1Oc2cc3c(c4cccc(c24)C1=O)[C@H](CCl)CN3C(=O)c1cc2cc(NC(=O)c3cc4ccccc4[nH]3)ccc2[nH]1`, the IC50 [10] is reported as 35 nM, the Activity (Neurospora discreta [11]) is reported as “inactive” and the “Ratio IC50” value (A549 [12]) is reported as 5. For the same molecule, the half-life [13] was over 168 h, the fraction unbound [14] was under 0.05 and the half-life [15] was over 672 h. The half-life [16] was over 48 h, the Stability [17] was “Unstable” and the T/C (L1210 [4]) was 159. For the same molecule, the Stability [18] was “Unstable”, the T/C (L1210 [19]) was over 1500 and the half-life [20] was over 72 h. For the same molecule, the Activity (Mus musculus [21]) was “Toxic”, the IC50 (A549 [22]) was 25 nM and the IC50 (A549 [23]) was 5 nM. For the same molecule, the T/C (L1210 [24]) was over 1130, the “Ratio IC50” value [25] was 10 and the T/C (L1210 [7]) was over 1142. The IC50 [26] was 350 nM, the IC50 (L1210 [1]; Mus musculus, L1210, 72 h) was 0.99 nM and the T/C (L1210 [27]) was over 386.
With `CNC(=O)c1cccc2c3c(cc(O)c12)N(C(=O)c1cc2cc(NC(=O)c4cc5ccccc5[nH]4)ccc2[nH]1)CC3CCl` (racemic) the Activity (Neurospora discreta [28]) was “Active” and the IC50 (L1210 [1]; Mus musculus, L1210, 72 h) was 0.073 nM.
In the case of `O=C1Nc2cccc3c4c(cc(c23)O1)N(C(=O)c1cc2cc(NC(=O)c3cc5ccccc5[nH]3)ccc2[nH]1)C[C@H]4CCl`, the IC50 [10] is reported as 170 nM, the “Ratio IC50” value (A549 [12]) is reported as 1 and the IC50 (A549 [22]) is reported as 90 nM. The IC50 (A549 [23]) was 90 nM, the “Ratio IC50” value [25] was 1.9 and the IC50 [26] was 320 nM.
In the case of `O=C(Nc1ccc2[nH]c(C(=O)N3C[C@@H](CCl)c4c3cc3c5c(cccc45)C(=O)NO3)cc2c1)c1cc2ccccc2[nH]1`, the fraction unbound [29] is reported as under 0.05, the Activity (Neurospora discreta [30]) is reported as “inactive” and the half-life [16] is reported as over 48 h. The Activity (Neurospora discreta [31]) was “Active” and the IC50 (L1210 [1]; Mus musculus, L1210, 72 h) was 0.3 nM.
